ChEMBL document CHEMBL4376814, “Novel cyclin-dependent kinase 9 (CDK9) inhibitor with suppression of cancer stemness activity against non-small-cell lung cancer” (Eur J Med Chem, 2019)

Legend:
[1] = target: CDK4/Cyclin D3 (Homo sapiens) (UniProt P11802+P30281); assay: Inhibition of recombinant full-length human CDK4/cyclinD3 at 500 nM using Rb fragment as substrate measured after 40 mins in presence of [gamma33P]ATP by scintillation counting method relative to control; type: protein-complex assay
Summary of the method: (§1)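 Percent inhibition of kinase activity at a single compound concentration, measured by the outsourced Eurofins KinaseProfiler panel. Values are the mean of two independent experiments.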

[2] = tested on: PC-9; assay: Antiproliferative activity against human PC9 cells assessed as inhibition of cell viability after 72 hrs by CCK-8 assay; type: functional, cell-based; conditions: PC-9, 72 h
Summary of the method: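 Cells kept at 37 °C, 5% CO2 in DMEM or RPMI-1640 with 10% FBS and 1% penicillin/streptomycin, then seeded at 3000 cells/well (adherent) or 10,000 cells/well (suspension). Exposed to a range of concentrations for 72 h. CCK-8 added for 1-4 h before reading A450. […] Three independent experiments.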

[3] = tested on: NCI-H1299; assay: Induction of apoptosis in human H1299 cells assessed as necrotic cells at 1 uM after 48 hrs by AnnexinV-FITC/PI staining-based flow cytometric analysis (reference value: 0.9%); type: functional
[4] = target: Serine/threonine-protein kinase mTOR (Homo sapiens) (UniProt P42345); assay: Inhibition of recombinant full-length human mTOR at 1 uM after 40 mins in presence of [gamma33P]ATP by scintillation counting method relative to control
[5] = target: CDK2/Cyclin A2 (Homo sapiens) (UniProt P24941+P20248); assay: Inhibition of recombinant full-length human CDK2/cyclinA at 1 uM using Histone H1 as substrate measured after 40 mins in presence of [gamma33P]ATP by scintillation counting method relative to control; type: protein-complex assay
[6] = target: Casein kinase 2 (Homo sapiens) (UniProt P67870+P68400+P19784+Q8NEV1); assay: Inhibition of human CK2 at 1 uM relative to control; type: protein assay; summary of the method: as §1
[7] = target: Dual specificity protein kinase CLK1 (Homo sapiens) (UniProt P49759); assay: Inhibition of recombinant human CLK1 (130 to end residues) at 1 uM using ERMRPRKRQGSVRRRV as substrate measured after 40 mins in presence of [gamma33P]ATP by scintillation counting method relative to control
Chain of Dual specificity protein kinase CLK1 (Homo sapiens) (P49759 whole entry, looked up): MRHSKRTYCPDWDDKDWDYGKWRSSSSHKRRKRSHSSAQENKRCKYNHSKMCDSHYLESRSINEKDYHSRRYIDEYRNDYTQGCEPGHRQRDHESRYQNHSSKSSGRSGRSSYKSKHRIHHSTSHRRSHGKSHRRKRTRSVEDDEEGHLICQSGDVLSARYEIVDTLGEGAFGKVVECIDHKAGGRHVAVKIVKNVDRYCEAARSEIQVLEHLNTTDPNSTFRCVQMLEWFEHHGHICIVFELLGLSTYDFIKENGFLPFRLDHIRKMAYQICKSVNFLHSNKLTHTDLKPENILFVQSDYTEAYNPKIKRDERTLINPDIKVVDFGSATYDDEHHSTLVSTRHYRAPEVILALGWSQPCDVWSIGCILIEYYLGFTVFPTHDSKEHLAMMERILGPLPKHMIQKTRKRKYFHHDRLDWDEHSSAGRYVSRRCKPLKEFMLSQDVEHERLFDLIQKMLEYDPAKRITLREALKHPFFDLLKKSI

[8] = target: Serine/threonine-protein kinase/endoribonuclease IRE1 (Homo sapiens) (UniProt O75460); assay: Inhibition of recombinant human IRE1 (465 to end residues) at 1 uM using myelin basic protein as substrate measured after 40 mins in presence of [gamma33P]ATP by scintillation counting method relative to control
Chain of Serine/threonine-protein kinase/endoribonuclease IRE1 (Homo sapiens) (O75460 19-977 limits assumed): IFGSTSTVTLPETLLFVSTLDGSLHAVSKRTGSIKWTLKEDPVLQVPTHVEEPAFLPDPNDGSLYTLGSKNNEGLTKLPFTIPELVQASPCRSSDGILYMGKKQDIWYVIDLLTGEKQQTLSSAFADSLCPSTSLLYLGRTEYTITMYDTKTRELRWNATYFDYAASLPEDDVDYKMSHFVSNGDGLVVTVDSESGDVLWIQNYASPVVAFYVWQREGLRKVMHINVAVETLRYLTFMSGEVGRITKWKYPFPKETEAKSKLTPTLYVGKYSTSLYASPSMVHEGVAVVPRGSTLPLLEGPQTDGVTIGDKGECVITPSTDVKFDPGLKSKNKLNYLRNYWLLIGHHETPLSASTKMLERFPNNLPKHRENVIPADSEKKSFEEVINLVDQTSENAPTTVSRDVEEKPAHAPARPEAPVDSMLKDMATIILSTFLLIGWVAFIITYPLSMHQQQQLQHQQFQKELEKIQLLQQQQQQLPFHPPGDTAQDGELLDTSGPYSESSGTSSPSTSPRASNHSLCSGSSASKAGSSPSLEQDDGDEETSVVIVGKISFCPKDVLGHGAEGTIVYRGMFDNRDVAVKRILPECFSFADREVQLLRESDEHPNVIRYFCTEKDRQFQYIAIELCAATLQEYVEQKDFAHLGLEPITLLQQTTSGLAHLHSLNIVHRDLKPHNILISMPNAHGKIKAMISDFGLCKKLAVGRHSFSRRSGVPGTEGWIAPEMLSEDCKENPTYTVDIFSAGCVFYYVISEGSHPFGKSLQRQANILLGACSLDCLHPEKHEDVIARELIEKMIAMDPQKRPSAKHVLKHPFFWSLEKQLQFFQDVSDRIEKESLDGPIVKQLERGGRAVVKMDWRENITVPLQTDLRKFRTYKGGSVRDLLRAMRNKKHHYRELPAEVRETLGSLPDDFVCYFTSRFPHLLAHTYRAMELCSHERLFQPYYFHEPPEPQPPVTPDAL

[9] = tested on: SNF-related serine/threonine-protein kinase (Homo sapiens), Q9NRH2 [UNDEFINED MUTATION]; assay: Inhibition of human SNRK E97G/P116A mutant (1 to 505 residues) at 1 uM using KKLRRTLSFAEPG as substrate measured after 40 mins in presence of [gamma33P]ATP by scintillation counting method relative to control; summary of the method: as §1
Chain of SNF-related serine/threonine-protein kinase (Homo sapiens), Q9NRH2 [UNDEFINED MUTATION] (Q9NRH2 whole entry, looked up, stated change not applied, the tested form may be a part): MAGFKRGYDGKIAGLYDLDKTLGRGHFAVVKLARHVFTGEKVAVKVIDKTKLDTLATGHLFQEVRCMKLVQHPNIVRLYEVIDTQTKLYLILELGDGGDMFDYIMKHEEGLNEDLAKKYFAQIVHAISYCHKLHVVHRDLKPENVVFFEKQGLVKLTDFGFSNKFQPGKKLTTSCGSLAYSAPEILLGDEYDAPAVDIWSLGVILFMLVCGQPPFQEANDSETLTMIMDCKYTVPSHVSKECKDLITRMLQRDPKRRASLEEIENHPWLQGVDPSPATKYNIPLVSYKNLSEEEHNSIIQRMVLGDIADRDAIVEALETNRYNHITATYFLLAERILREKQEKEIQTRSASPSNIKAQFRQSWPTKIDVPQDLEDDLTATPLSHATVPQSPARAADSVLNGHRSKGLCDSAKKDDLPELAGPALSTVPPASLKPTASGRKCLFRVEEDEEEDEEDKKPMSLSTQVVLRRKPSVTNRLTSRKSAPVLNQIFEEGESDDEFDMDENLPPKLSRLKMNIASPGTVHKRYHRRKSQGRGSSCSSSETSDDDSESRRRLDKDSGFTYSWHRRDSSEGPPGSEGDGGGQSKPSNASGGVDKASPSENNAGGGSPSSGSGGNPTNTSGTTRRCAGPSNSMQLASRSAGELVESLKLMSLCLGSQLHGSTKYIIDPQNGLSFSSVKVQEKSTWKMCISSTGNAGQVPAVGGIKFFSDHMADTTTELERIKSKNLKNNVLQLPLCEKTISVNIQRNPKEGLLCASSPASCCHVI

[10] = target: PI3-kinase p110-alpha/p85-alpha (Homo sapiens) (UniProt P27986+P42336); assay: Inhibition of recombinant full-length human PI3K p110alpha/p85alpha at 1 uM using phosphatidylinositol-4, 5-bisphosphate as substrate measured after 40 mins by fluorescence assay relative to control; type: protein-complex assay

SMILES: CN(C)C(=O)c1cc2cnc(Nc3ccc(NC(=O)CCCCCCCN=C=S)cc3)nc2n1C1CCCC1
- inhibition [1]: 75%
- IC50 [2]: 947 nM
- Activity [3]: 3.64%
- inhibition [4]: -1%
- inhibition [5]: 58%
- inhibition [6]: 4%
- inhibition [7]: 14%
- inhibition [8]: 29%
- inhibition [9]: 7%
- inhibition [10]: 8%
